Measurements from ChEMBL document CHEMBL1156857, “N-Acetamideindolecarboxylic acid allosteric 'finger-loop' inhibitors of the hepatitis C virus NS5B polymerase: discovery and initial optimization studies” (Bioorg Med Chem Lett, 2010).
Converted amounts (≈) assume the structure as drawn.

Columns and labels:
[1] = Inhibition of calf thymus DNA-directed RNA polymerase 2; design: species or system Bos taurus
Hepatitis C virus = assay: Antiviral activity against Hepatitis C virus subtype 1b infected in human Huh7 cells assessed as inhibition of viral RNA replication; assay type: functional, organism-based, Hepacivirus hominis, genotype 1b, Huh-7; conditions: Hepatitis C virus, genotype 1b, Huh-7; read-out: EC50
Summary of the method: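 Stable subgenomic HCV genotype 1b replicon in Huh-7 cells carrying a modified luciferase reporter. EC50 from duplicate or more determinations. Some inhibitors were also run in a 72 h replicon format, with HCV RNA normalized to total cellular RNA. Cytotoxicity checked as TC50.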

[2] = Inhibition of histidine-tagged HCV NS5Bdelta21 by scintillation proximity assay; design: species or system Hepacivirus hominis
Summary of the method: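 Soluble truncated NS5B at 12 nM. Reaction contains 0.01% w/v BSA, with no dodecyl-β-D-maltoside or IGEPAL. Other conditions follow an earlier method. IC50 is the mean of duplicate experiments on two separate weighings.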

[3] = Lipophilicity, log D at pH 7.4; assay type: physicochemical; conditions: buffer
[4] = Equilibrium solubility at pH 7.2 with amorphous solid after 24 hrs by shake flask method; assay type: physicochemical; conditions: buffer
[5] = Half life in human liver microsomes at 2 uM; assay type: ADME, Microsome
Summary of the method: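 Human liver microsomes incubated with test compound at 2 µM. Stability reported as T1/2 in min.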

Cytochrome P450 3A4 = Cytochrome P450 3A4 (Homo sapiens, UniProt P08684); assay: Inhibition of CYP3A4; assay type: ADME
Cytochrome P450 3A4, sequence (P08684 whole entry): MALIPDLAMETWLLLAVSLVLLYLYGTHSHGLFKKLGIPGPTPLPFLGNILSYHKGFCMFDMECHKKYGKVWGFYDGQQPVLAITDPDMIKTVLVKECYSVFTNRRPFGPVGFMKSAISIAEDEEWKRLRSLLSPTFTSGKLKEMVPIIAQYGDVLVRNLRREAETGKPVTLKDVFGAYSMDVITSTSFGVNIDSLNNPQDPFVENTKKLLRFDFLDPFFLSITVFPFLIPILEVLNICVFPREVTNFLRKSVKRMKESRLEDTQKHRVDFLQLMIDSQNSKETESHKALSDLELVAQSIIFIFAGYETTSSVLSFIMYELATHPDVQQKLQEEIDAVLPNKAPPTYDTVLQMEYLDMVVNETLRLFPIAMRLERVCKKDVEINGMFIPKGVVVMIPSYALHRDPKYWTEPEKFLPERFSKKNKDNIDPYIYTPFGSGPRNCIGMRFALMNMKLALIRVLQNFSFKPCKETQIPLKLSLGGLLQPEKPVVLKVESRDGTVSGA
Summary of the method: (§1)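 IC50s measured against CYP 1A2, 2C9, 2C19, 2D6 and 3A4 isozymes. The value reported is the lowest IC50, taken against the most sensitive isozyme.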

[6] = (§2) Permeability from apical to basolateral side of the human Caco-2 cells at pH 7.4; assay type: ADME, cell-based; conditions: Caco-2, pH 7.4, read-out: permeability
Summary of the method: (§3)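 Caco-2 permeability measured in the apical-to-basal direction at pH 7.4.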

Cytochrome P450 2C19 = Cytochrome P450 2C19 (Homo sapiens, UniProt P33261); assay: Inhibition of CYP2C19; assay type: ADME; summary of the method: as §1
Cytochrome P450 2C19, sequence (P33261 whole entry): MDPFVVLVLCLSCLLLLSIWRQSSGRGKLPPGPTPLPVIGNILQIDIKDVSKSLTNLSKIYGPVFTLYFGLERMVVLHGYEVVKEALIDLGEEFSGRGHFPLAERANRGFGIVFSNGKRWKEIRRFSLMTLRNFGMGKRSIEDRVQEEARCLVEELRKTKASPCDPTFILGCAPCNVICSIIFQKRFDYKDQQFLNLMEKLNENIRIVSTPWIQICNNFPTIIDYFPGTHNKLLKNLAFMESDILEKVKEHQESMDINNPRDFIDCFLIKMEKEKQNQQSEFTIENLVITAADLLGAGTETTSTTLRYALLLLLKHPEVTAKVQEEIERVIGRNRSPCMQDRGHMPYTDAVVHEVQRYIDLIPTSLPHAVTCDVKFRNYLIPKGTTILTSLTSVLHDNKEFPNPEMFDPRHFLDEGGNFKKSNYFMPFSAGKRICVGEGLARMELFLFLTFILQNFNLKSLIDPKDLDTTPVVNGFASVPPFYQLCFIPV

Caco-2 = assay: as §2; assay type: ADME, cell-based; conditions: caco-2, pH 7.4, BLD = below limit of detection; summary of the method: as §3
Cytochrome P450 2C9 = Cytochrome P450 2C9 (Homo sapiens, UniProt P11712); assay: Inhibition of CYP2C9; assay type: ADME; summary of the method: as §1
Cytochrome P450 2C9, sequence (P11712 whole entry): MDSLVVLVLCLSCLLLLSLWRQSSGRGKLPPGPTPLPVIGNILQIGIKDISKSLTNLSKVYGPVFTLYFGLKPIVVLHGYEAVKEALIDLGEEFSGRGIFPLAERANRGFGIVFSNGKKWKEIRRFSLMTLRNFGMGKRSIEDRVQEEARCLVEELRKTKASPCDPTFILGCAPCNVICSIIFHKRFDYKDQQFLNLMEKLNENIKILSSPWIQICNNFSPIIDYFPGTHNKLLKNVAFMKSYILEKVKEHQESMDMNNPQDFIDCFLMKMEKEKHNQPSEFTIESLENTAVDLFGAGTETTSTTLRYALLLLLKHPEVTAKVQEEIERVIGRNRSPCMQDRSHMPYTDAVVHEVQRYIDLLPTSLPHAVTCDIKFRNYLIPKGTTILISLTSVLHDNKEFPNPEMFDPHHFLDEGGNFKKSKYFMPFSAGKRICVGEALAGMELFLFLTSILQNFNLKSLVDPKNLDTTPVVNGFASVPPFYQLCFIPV

[7] = Half life in rat liver microsomes at 2 uM; assay type: ADME, Microsome

SMILES | IC50 [1] [µM] | EC50 (Hepatitis C virus) [nM] | IC50 [2] [nM] | also measured
CN(C)C(=O)Cn1c(-c2ccccc2)c(C2CCCCC2)c2ccc(C(=O)O)cc21 | > 250 | 1400 | 40 | 
O=C(O)c1ccc2c(C3CCCCC3)c(-c3ccccc3)n(CC(=O)N3CCOCC3)c2c1 | > 250 | 700 | 70 | 
CN(C)C(=O)Cn1c(-c2ccoc2)c(C2CCCCC2)c2ccc(C(=O)O)cc21 | > 250 | 800 | 20 | logD [3]: 1.45; solubility thermodynamic at 24 h [4]: 240 µg/mL (≈ 608 µM); half-life at 2 µM [5]: 250 min; IC50 (Cytochrome P450 3A4): >= 26 uM; Papp A→B [6]: 12.8 ×10⁻⁶ cm/s
Cn1c(-c2ccoc2)c(C2CCCCC2)c2ccc(C(=O)O)cc21 |  | 4200 | 16 | logD [3]: 3.26
O=C(O)c1ccc2c(C3CCCCC3)c(-c3cc4ccccc4s3)n(CC(=O)N3CCC(N4CCCC4)CC3)c2c1 | > 250 | 1000 | 160 | 
CN(CCc1ccncc1)C(=O)Cn1c(-c2ccoc2)c(C2CCCCC2)c2ccc(C(=O)O)cc21 | > 250 | 630 | 30 | 
CCN(CC)CCN(C)C(=O)Cn1c(-c2ccoc2)c(C2CCCCC2)c2ccc(C(=O)O)cc21 | > 250 | 460 | 30 | 
CN(C)CCCN(C)C(=O)Cn1c(-c2ccoc2)c(C2CCCCC2)c2ccc(C(=O)O)cc21 | > 250 | 580 | 20 | 
O=C(O)c1ccc2c(C3CCCCC3)c(-c3ccccc3)n(CC(=O)N3CCC(N4CCCC4)CC3)c2c1 | > 250 | 380 | 40 | solubility thermodynamic at 24 h [4]: 47 µg/mL (≈ 91.5 µM); half-life at 2 µM [5]: 111 min; Papp A→B [6]: < 0.1 ×10⁻⁶ cm/s
O=C(O)c1ccc2c(C3CCCCC3)c(-c3ccco3)n(CC(=O)N3CCC(N4CCCC4)CC3)c2c1 | > 250 | 1200 | 30 | 
O=C(O)c1ccc2c(C3CCCCC3)c(-c3cnccn3)n(CC(=O)N3CCC(N4CCCC4)CC3)c2c1 | > 250 | 10000 | 60 | 
O=C(O)c1ccc2c(C3CCCCC3)c(-c3ccoc3)n(CC(=O)N3CCC(N4CCCC4)CC3)c2c1 | > 250 | 380 | 20 | solubility thermodynamic at 24 h [4]: 79 µg/mL (≈ 157 µM); half-life at 2 µM [5]: > 300 min; Papp A→B [6]: 1.4 ×10⁻⁶ cm/s
O=C(O)c1ccc2c(C3CCCCC3)c(-c3ccoc3)n(CC(=O)N3CCC(N4CCCCC4)CC3)c2c1 | > 250 | 780 | 30 | 
O=C(O)c1ccc2c(C3CCCCC3)c(-c3ccsc3)n(CC(=O)N3CCC(N4CCCC4)CC3)c2c1 | > 250 | 1000 | 30 | 
O=C(O)c1ccc2c(C3CCCCC3)c(-c3ccoc3)n(CC(=O)N3CCN(CCO)CC3)c2c1 | > 250 | 1300 | 20 | 
CN1CCCN(C(=O)Cn2c(-c3ccoc3)c(C3CCCCC3)c3ccc(C(=O)O)cc32)CC1 | > 250 | 330 | 20 | 
O=C(O)c1ccc2c(C3CCCCC3)c(-c3cccs3)n(CC(=O)N3CCC(N4CCCC4)CC3)c2c1 | > 250 | 460 | 20 | solubility thermodynamic at 24 h [4]: 60 µg/mL (≈ 115 µM); half-life at 2 µM [5]: > 300 min; Papp A→B [6]: 0.2 ×10⁻⁶ cm/s; IC50 (Cytochrome P450 2C19): ≥ 11 µM
O=C(O)c1ccc2c(C3CCCCC3)c(-c3ccoc3)n(CC(=O)N3CCC(CCO)CC3)c2c1 | > 250 | 1300 | 70 | 
CN(C)C(=O)Cn1c(-c2cccs2)c(C2CCCCC2)c2ccc(C(=O)O)cc21 | > 250 | 600 | 20 | 
COCCN(C)C(=O)Cn1c(-c2ccoc2)c(C2CCCCC2)c2ccc(C(=O)O)cc21 | > 250 | 1300 | 50 | 
CCN1CCN(C(=O)Cn2c(-c3ccoc3)c(C3CCCCC3)c3ccc(C(=O)O)cc32)CC1 | > 250 | 410 | 30 | solubility thermodynamic at 24 h [4]: 12 µg/mL (≈ 25.9 µM); half-life at 2 µM [5]: > 300 min; IC50 (Cytochrome P450 3A4; read-out: IC50): ≥ 16 µM; Papp A→B [6]: 6.5 ×10⁻⁶ cm/s

SMILES | IC50 [1] [µM] | EC50 (Hepatitis C virus) [nM] | IC50 [2] [nM] | also measured
CC(C)N1CCN(C(=O)Cn2c(-c3ccoc3)c(C3CCCCC3)c3ccc(C(=O)O)cc32)CC1 | > 250 | 830 | 40 | solubility thermodynamic at 24 h [4]: 18 µg/mL (≈ 37.7 µM); half-life at 2 µM [5]: > 300 min; IC50 (Cytochrome P450 3A4; read-out: IC50): ≥ 8 µM; Papp A→B [6]: 7 ×10⁻⁶ cm/s
O=C(O)c1ccc2c(C3CCCCC3)c(-c3cc4ccccc4s3)n(CC(=O)N3CCOCC3)c2c1 | > 250 | 1100 | 160 | 
CC(C)N(C(=O)Cn1c(-c2ccoc2)c(C2CCCCC2)c2ccc(C(=O)O)cc21)C(C)C | > 250 | 2300 | 70 | 
CN1CCN(C(=O)Cn2c(-c3ccoc3)c(C3CCCCC3)c3ccc(C(=O)O)cc32)CC1 | > 250 | 450 | 40 | solubility thermodynamic at 24 h [4]: 7 µg/mL (≈ 15.6 µM); half-life at 2 µM [5]: 70 min; Papp A→B [6]: 1.7 ×10⁻⁶ cm/s
O=C(O)c1ccc2c(C3CCCCC3)c(-c3cccs3)n(CC(=O)N3CCOCC3)c2c1 | > 250 | 600 | 30 | 
CN(C)C(=O)Cn1c(-c2cc3ccccc3s2)c(C2CCCCC2)c2ccc(C(=O)O)cc21 | > 250 | 2500 | 210 | 
O=C(O)c1ccc2c(C3CCCCC3)c(-c3ccco3)n(CC(=O)N3CCOCC3)c2c1 | > 250 | 1000 | 40 | 
O=C(O)c1ccc2c(C3CCCCC3)c(-c3ccsc3)n(CC(=O)N3CCOCC3)c2c1 | > 250 | 330 | 40 | 
O=C(O)c1ccc2c(C3CCCCC3)c(-c3ccoc3)n(CC(=O)N3CCCCC3)c2c1 | > 250 | 820 | 40 | 
CN(C)C(=O)Cn1c(-c2ccco2)c(C2CCCCC2)c2ccc(C(=O)O)cc21 | > 250 | 1500 | 40 | 
CN(C)C(=O)Cn1c(-c2ccsc2)c(C2CCCCC2)c2ccc(C(=O)O)cc21 | > 250 | 640 | 40 | 
CN(CCO)C(=O)Cn1c(-c2ccoc2)c(C2CCCCC2)c2ccc(C(=O)O)cc21 | > 250 | 1500 | 20 | solubility thermodynamic at 24 h [4]: 1300 µg/mL (≈ 3060 µM); half-life at 2 µM [5]: 275 min; permeability (Caco-2): BLD
O=C(O)c1ccc2c(C3CCCCC3)c(-c3ccoc3)n(CC(=O)N3CCC(O)CC3)c2c1 | > 250 | 2000 | 20 | 
CN1CCC(N(C)C(=O)Cn2c(-c3ccoc3)c(C3CCCCC3)c3ccc(C(=O)O)cc32)CC1 | > 250 | 130 | 20 | solubility thermodynamic at 24 h [4]: 290 µg/mL (≈ 607 µM); half-life at 2 µM [5]: > 300 min; Papp A→B [6]: 0.2 ×10⁻⁶ cm/s
O=C(O)c1ccc2c(C3CCCCC3)c(-c3ccoc3)n(CC(=O)N3CCC(C(=O)O)CC3)c2c1 | > 250 | > 94000 | 30 | 
CN(C)C(=O)Cn1c(-c2ccccn2)c(C2CCCCC2)c2ccc(C(=O)O)cc21 | > 250 | 3400 | 240 | 
CN(C)CCN(C)C(=O)Cn1c(-c2ccoc2)c(C2CCCCC2)c2ccc(C(=O)O)cc21 | > 250 | 440 | 20 | 
O=C(O)c1ccc2c(C3CCCCC3)c(-c3ccoc3)n(CC(=O)N3CCOCC3)c2c1 | > 250 | 600 | 30 | solubility thermodynamic at 24 h [4]: 105 µg/mL (≈ 241 µM); half-life at 2 µM [5]: > 300 min; IC50 (Cytochrome P450 2C9): ≥ 24 µM; half-life at 2 µM [7]: 288 min; Papp A→B [6]: 5.2 ×10⁻⁶ cm/s
CCCN(C)C(=O)Cn1c(-c2ccoc2)c(C2CCCCC2)c2ccc(C(=O)O)cc21 | > 250 | 1700 | 50 | 
CC(C)N(C)C(=O)Cn1c(-c2ccoc2)c(C2CCCCC2)c2ccc(C(=O)O)cc21 | > 250 | 800 | 30 | 
